Bioassay records as filed in PubChem.
Rows were chosen to be rich in hits. Some 2% of all compounds tested hit in one or more screens of this group.
MBD2 inh = inhibitors of MBD2 binding to methylated DNA, primary screen, biochemical, TR-FRET, DNA-binding domain, human; Methyl-CpG-binding domain protein 2 (Homo sapiens), Q9UBB5; MBD2 binding to methylated oligonucleotide; inhibition, % at 4.4 µM; actives 0.31% (n = 370,000); in the data active = inhibition above about 13%
ARFGAP1 inh = inhibitors of rat ARFGAP1 GAP activity, primary screen, biochemical, fluorescence polarization, GDP tracer; ADP-ribosylation factor GTPase-activating protein 1 (Rattus norvegicus), Q62848; Arfgap1-stimulated ARF1 GTP hydrolysis, GDP FP detection; inhibition, % at 16.5 µM; actives 0.26% (n = 360,000);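 active = inhibition above a per-plate limit, mean inhibition of low control wells plus 3 SD, cut at about 25% in these data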
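System: truncated rat Arfgap1 GAP domain / Medium: HEPES-based buffer, pH 7.5 / Also added: N-terminally truncated human ARF1-GTP substrate / Incubation: enzyme reaction 120 min at 25 °C after 20 min preincubation / Measured by: FP of antibody-bound GDP Alexa 633 tracer, ex 620/em 688 nm / Replicates: singlicate, each compound tested once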
LEDGF integ inh = blockers of LEDGF/p75-dependent integrase strand transfer – biochemical, TR-FRET, high throughput, primary screen; HIV-1 integrase (with human LEDGF/p75); TR-FRET IN-LEDGF/p75 DNA integration, Eu/Cy5; inhibition, % at 3.7 µM; actives 0.64% (n = 370,000);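 active = inhibition above the screen-wide mean plus 3 SD, cut at about 13% in these data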;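 also: signal is the Cy5 over europium emission ratio at 671 and 618 nm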
TCR CD3 inh = inhibitors of human TCR-CD3 interaction, primary screen, biochemical, fluorescence, TAMRA-labeled TCR probe; T-cell receptor (TCR); actives 0.37% (n = 360,000); inhibition, % at 9.4 µM; AID 651800, 2012; in the data active = inhibition above about 19%;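 also: recombinant mutant TCR 2C K166C tagged with TAMRA read by polarization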
UHRF1 MBD2 ctr = UHRF1 methylated DNA binding inhibitors, primary screen, counter-screen for MBD2 inhibitor project, biochemical, TR-FRET, human UHRF1, single concentration; E3 ubiquitin-protein ligase UHRF1 (Homo sapiens), Q96T88; UHRF1 binding to methylated oligo; inhibition, % at 4.4 µM; actives 0.75% (n = 370,000); in the data active = inhibition above about 21%;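 also: UHRF1 SRA domain binding a hemimethylated CpG hairpin DNA probe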
ASAP1 GAP inh = inhibitors of human ASAP1 ArfGAP activity, primary screen, biochemical, fluorescence polarization; actives 0.19% (n = 360,000); AID 624377, 2012; ASAP1-stimulated ARF1 GTP hydrolysis, GDP FP detection; inhibition, % at 16.5 µM; in the data active = inhibition above about 25%
Target sequence (Q9ULH1 325-724 limits assumed): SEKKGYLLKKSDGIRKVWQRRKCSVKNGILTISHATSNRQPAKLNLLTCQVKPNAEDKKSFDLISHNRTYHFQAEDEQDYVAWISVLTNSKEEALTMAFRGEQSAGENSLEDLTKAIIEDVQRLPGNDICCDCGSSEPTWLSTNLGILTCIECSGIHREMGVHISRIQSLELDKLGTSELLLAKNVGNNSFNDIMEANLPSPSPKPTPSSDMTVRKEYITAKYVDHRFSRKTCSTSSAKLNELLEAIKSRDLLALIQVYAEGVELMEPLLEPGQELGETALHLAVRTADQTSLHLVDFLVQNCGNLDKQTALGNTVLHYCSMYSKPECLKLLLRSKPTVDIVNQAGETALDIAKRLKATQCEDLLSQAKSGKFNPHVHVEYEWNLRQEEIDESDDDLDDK
Hits are given with their value; . = inactive; / = no result given.

SMILES | MBD2 inh | ARFGAP1 inh | LEDGF integ inh | TCR CD3 inh | UHRF1 MBD2 ctr | ASAP1 GAP inh
CCCc1nc2ccc(NC(=O)c3cccs3)cc2c(=O)n1Cc1ccccc1Cl | . | . | . | . | . | .
O=C(Cc1ccc(S(=O)(=O)N2CCOCC2)s1)N1CCN(S(=O)(=O)c2cccc([N+](=O)[O-])c2)CC1 | . | . | . | . | . | .
O=C(CSc1nc(-c2ccccc2Cl)ns1)c1ccc(Cl)cc1 | . | . | . | . | 32 | .
CC(=O)c1ccc(S(=O)(=O)N2CCC3(CC2)CC(=O)c2ccccc2O3)cc1 | . | . | . | . | . | .
COc1ccccc1-n1cnnc1SCC(=O)Nc1cccc(S(N)(=O)=O)c1 | . | . | . | . | . | .
COc1ccccc1NC(=O)CSc1nnc(CCC(=O)Nc2ccccc2F)n1C | . | . | . | . | 21 | .
CCOc1cccc(=O)c2c(C)n(CC(=O)c3ccccc3)c(C)c12 | . | . | . | . | . | .
Cc1cc(NS(=O)(=O)c2cc(Cl)sc2Cl)no1 | . | . | . | . | . | .
O=C(N/N=C/c1ccc2c(c1)OCO2)c1ccc2c(c1)OCCO2 | . | . | . | . | . | .
COc1cc(Br)cc(/C=N/NC(=O)Cc2ccccc2)c1O | . | . | . | . | . | .
C[C@@H]1COc2cc(N3CCCC3)ccc2S(=O)(=O)N1 | . | . | . | . | 21 | .
O=C(O)COc1ccccc1/C=C1\SC(=S)N(NC(=O)c2ccccc2O)C1=O | . | . | . | . | . | .
O=C(O)C(=Cc1ccc([N+](=O)[O-])cc1)c1cccc(Cl)c1 | . | . | . | . | . | .
CC(C)(C)OC(=O)N1CCC(CNC(=O)c2ccc(F)cc2F)CC1 | . | . | . | . | 23 | .
COc1cccc(NC(=S)NCc2ccc3c(c2)cc(C)n3C)c1 | . | . | . | . | . | .
COc1cc2c3nnc(-c4ccccc4)c-3cn(Cc3ccc(F)cc3)c2cc1OC | . | . | . | . | . | .
O=C(O)Cn1nnnc1SCC(=O)Nc1ccccc1F | . | . | . | . | 26 | .
Cc1ccc(-c2nn(-c3cc(Cl)ccc3[N+](=O)[O-])c(=O)c3ccccc23)cc1C | . | . | . | . | . | .
CCN(CC(=O)NCc1cccs1)C(=O)c1ccc(Cl)c(Cl)c1 | . | . | . | . | 35.2 | .
CC(=O)Nc1ccc(S(=O)(=O)NCCSc2ccccn2)cc1 | . | . | . | . | 21 | .
CN(C)S(=O)(=O)N1CCN(CC(=O)Nc2ccc(Br)cc2)CC1 | . | . | . | . | 22 | .
COc1ccc(C(=O)Nn2c(CC(C)C)nc3cc(OC)c(OC)cc3c2=O)c(OC)c1 | . | . | . | . | 34 | .
CC(C)N(CC#CCC(O)(c1ccccc1)C1CCCC1)CCO (configuration not stated) | . | . | . | . | 28.3 | .
CCc1nc(SCC(=O)Nc2nnc(CC)s2)c2c(=O)n(C)c(=O)n(C)c2n1 | . | . | . | . | . | .
Cc1cc2c(cc1C)C(c1ccccc1Br)CC(=O)N2 (configuration not stated) | . | . | . | . | 22.9 | .
CC1(C)Cc2nc3oc4c(=O)n(CC(=O)Nc5ccccc5)cnc4c3cc2CO1 | . | . | . | . | . | .
O=C(NCc1ccco1)C1Cc2ccccc2CN1S(=O)(=O)c1ccccc1F (configuration not stated) | . | . | 14 | . | . | .
